Converted amounts (≈) assume the structure as drawn.
Experiments:
Klebsiella pneumoniae [1] = test: Antibacterial activity against Klebsiella pneumoniae isolate assessed after 24 hrs by serial dilution method; type: functional
Procedure, shortened: (§1)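 Strains were subcultured twice on MHA at 37 °C overnight. Inoculum was diluted from McFarland 0.5 to 10^5 cfu/ml, giving 10^4 cfu/ml in wells. Solvent, medium and organism-only controls were included. Incubated 37 °C, humid chamber, 24 h, in triplicate. MIC = lowest concentration with no macroscopic growth.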

Pseudomonas aeruginosa [2] = test: Antibacterial activity against Pseudomonas aeruginosa isolate assessed after 24 hrs by serial dilution method; type: functional; procedure, shortened: as §1
Escherichia coli [3] = test: Antibacterial activity against Escherichia coli isolate assessed after 24 hrs by serial dilution method; type: functional; procedure, shortened: as §1
Bacillus subtilis [4] = test: Antibacterial activity against Bacillus subtilis ATCC 6633 assessed after 24 hrs by serial dilution method; type: functional; procedure, shortened: as §1
Staphylococcus aureus [5] = test: Antibacterial activity against Staphylococcus aureus ATCC 25923 assessed after 24 hrs by serial dilution method; type: functional; procedure, shortened: as §1
Escherichia coli [6] = test: Antibacterial activity against Escherichia coli ATCC 25922 assessed after 24 hrs by serial dilution method
Klebsiella pneumoniae [7] = test: Antibacterial activity against Klebsiella pneumoniae RSHM 574 assessed after 24 hrs by serial dilution method
Bacillus subtilis [8] = test: Antibacterial activity against drug-resistant Bacillus subtilis assessed after 24 hrs by serial dilution method
Staphylococcus aureus [9] = test: Antibacterial activity against drug-resistant Staphylococcus aureus assessed after 24 hrs by serial dilution method
Candida albicans [10] = test: Antifungal activity against Candida albicans ATCC 10231 assessed after 48 hrs by serial dilution method; type: functional; settings: ATCC 10231, 48 h
Procedure, shortened: (§2)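 Broth microdilution per CLSI M27-A in RPMI-1640 with L-glutamine, MOPS-buffered pH 7, with 2-fold compound dilutions. Yeasts were subcultured twice on SDA at 35 °C for 24–48 h. Inoculum was diluted from McFarland 0.5 to 10^4 cfu/ml, giving 10^3 cfu/ml in wells. Incubated 35 °C, humid chamber, 48 h, in triplicate. MIC = lowest concentration with no macroscopic growth.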

Candida albicans [11] = test: Antifungal activity against Candida albicans isolate assessed after 48 hrs by serial dilution method; type: functional; procedure, shortened: as §2
Escherichia coli [12] = test: Antibacterial activity against Escherichia coli ATCC assessed after 24 hrs by serial dilution method
Pseudomonas aeruginosa [13] = test: Antibacterial activity against Pseudomonas aeruginosa ATCC […] assessed after 24 hrs by serial dilution method

Compound	MIC (Klebsiella pneumoniae [1])	MIC (Pseudomonas aeruginosa [2])	MIC (Escherichia coli [3])	MIC (Klebsiella pneumoniae [7])	MIC (Bacillus subtilis [8])	MIC (Staphylococcus aureus [9])	MIC (Bacillus subtilis [4]; ATCC 6633, 24 h)	MIC (Staphylococcus aureus [5]; ATCC 25923, 24 h)	MIC (Candida albicans [10])	MIC (Candida albicans [11])	MIC (Escherichia coli [12])	MIC (Pseudomonas aeruginosa [13])	MIC (Bacillus subtilis [4])	MIC (Staphylococcus aureus [5])	MIC (Escherichia coli [6])
GENTAMICIN SULFATE	1020 µg/mL	1020 µg/mL	0.97 µg/mL	> 4100 µg/mL	2050 µg/mL	1020 µg/mL							512 µg/mL	> 4100 µg/mL	1020 µg/mL
CCc1ccc(C(=O)Nc2ccc(N)cc2O)cc1	250 µg/mL (≈ 975 µM)	250 µg/mL (≈ 975 µM)	250 µg/mL (≈ 975 µM)	125 µg/mL (≈ 488 µM)	31.2 µg/mL (≈ 122 µM)	7.8 µg/mL (≈ 30.4 µM)	250 µg/mL (≈ 975 µM)	125 µg/mL (≈ 488 µM)	125 µg/mL (≈ 488 µM)	125 µg/mL (≈ 488 µM)	125 µg/mL (≈ 488 µM)	250 µg/mL (≈ 975 µM)			
O=C(Cc1ccc(F)cc1)Nc1cc([N+](=O)[O-])ccc1O	125 µg/mL (≈ 431 µM)	250 µg/mL (≈ 861 µM)	250 µg/mL (≈ 861 µM)	125 µg/mL (≈ 431 µM)	31.2 µg/mL (≈ 108 µM)	31.2 µg/mL (≈ 108 µM)	15.6 µg/mL (≈ 53.7 µM)	31.2 µg/mL (≈ 108 µM)	250 µg/mL (≈ 861 µM)	125 µg/mL (≈ 431 µM)	62.5 µg/mL (≈ 215 µM)	250 µg/mL (≈ 861 µM)			
Nc1ccc(NC(=O)c2ccc(Br)cc2)c(O)c1	250 µg/mL (≈ 814 µM)	250 µg/mL (≈ 814 µM)	250 µg/mL (≈ 814 µM)	250 µg/mL (≈ 814 µM)	31.2 µg/mL (≈ 102 µM)	7.8 µg/mL (≈ 25.4 µM)	62.5 µg/mL (≈ 203 µM)	125 µg/mL (≈ 407 µM)	250 µg/mL (≈ 814 µM)	125 µg/mL (≈ 407 µM)	125 µg/mL (≈ 407 µM)	250 µg/mL (≈ 814 µM)			
Nc1ccc(O)c(NC(=O)c2ccccc2)c1	250 µg/mL (≈ 1100 µM)	250 µg/mL (≈ 1100 µM)	250 µg/mL (≈ 1100 µM)	125 µg/mL (≈ 548 µM)	62.5 µg/mL (≈ 274 µM)	31.2 µg/mL (≈ 137 µM)	15.6 µg/mL (≈ 68.3 µM)	31.2 µg/mL (≈ 137 µM)	125 µg/mL (≈ 548 µM)	125 µg/mL (≈ 548 µM)	125 µg/mL (≈ 548 µM)	125 µg/mL (≈ 548 µM)			

More lines, in order of falling MIC (Klebsiella pneumoniae [1]), values ahead:

MIC (Klebsiella pneumoniae [1])	MIC (Pseudomonas aeruginosa [2])	MIC (Escherichia coli [3])	MIC (Klebsiella pneumoniae [7])	MIC (Bacillus subtilis [8])	MIC (Staphylococcus aureus [9])	MIC (Bacillus subtilis [4]; ATCC 6633, 24 h)	MIC (Staphylococcus aureus [5]; ATCC 25923, 24 h)	MIC (Candida albicans [10])	MIC (Candida albicans [11])	MIC (Escherichia coli [12])	MIC (Pseudomonas aeruginosa [13])	Compound	MIC (Bacillus subtilis [4])	MIC (Staphylococcus aureus [5])	MIC (Escherichia coli [6])
125 µg/mL (≈ 480 µM)	125 µg/mL (≈ 480 µM)	125 µg/mL (≈ 480 µM)	125 µg/mL (≈ 480 µM)	62.5 µg/mL (≈ 240 µM)	62.5 µg/mL (≈ 240 µM)	250 µg/mL (≈ 961 µM)	125 µg/mL (≈ 480 µM)	125 µg/mL (≈ 480 µM)	125 µg/mL (≈ 480 µM)	62.5 µg/mL (≈ 240 µM)	125 µg/mL (≈ 480 µM)	Nc1ccc(NC(=O)Cc2ccc(F)cc2)c(O)c1			
125 µg/mL (≈ 431 µM)	250 µg/mL (≈ 861 µM)	250 µg/mL (≈ 861 µM)	250 µg/mL (≈ 861 µM)	31.2 µg/mL (≈ 108 µM)	62.5 µg/mL (≈ 215 µM)	250 µg/mL (≈ 861 µM)	125 µg/mL (≈ 431 µM)	125 µg/mL (≈ 431 µM)	125 µg/mL (≈ 431 µM)	125 µg/mL (≈ 431 µM)	125 µg/mL (≈ 431 µM)	O=C(Cc1ccc(F)cc1)Nc1ccc([N+](=O)[O-])cc1O			
125 µg/mL (≈ 440 µM)	62.5 µg/mL (≈ 220 µM)	125 µg/mL (≈ 440 µM)	125 µg/mL (≈ 440 µM)	7.8 µg/mL (≈ 27.4 µM)	7.8 µg/mL (≈ 27.4 µM)	15.6 µg/mL (≈ 54.9 µM)	15.6 µg/mL (≈ 54.9 µM)	62.5 µg/mL (≈ 220 µM)	62.5 µg/mL (≈ 220 µM)	125 µg/mL (≈ 440 µM)	62.5 µg/mL (≈ 220 µM)	CC(C)(C)c1ccc(C(=O)Nc2ccc(N)cc2O)cc1			

From ChEMBL document CHEMBL1146365, “Synthesis and biological evaluation of new N-(2-hydroxy-4(or 5)-nitro/aminophenyl)benzamides and phenylacetamides as antimicrobial agents” (2007)
